This note sets out measurements from ChEMBL document CHEMBL1687827, “Profiling the Aspergillus fumigatus proteome in response to caspofungin” (2011).

Test [1] relates to Aspergillus fumigatus. As to the kind of experiment: Induction of change in ThiJ/PfpI family protein level in iTRAQ-118 labelled cell wall fraction of drug-resistant Aspergillus fumigatus EMFR-S678P at 0.12 ug/ml after 24 hrs in YPD medium by MS (MS/MS) analysis relative to control. The test is classed as functional. A digest of the protocol: (§1)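 Conidia at 1 × 10⁵/ml were grown at 37°C, shaking at 225 rpm, in YPD with or without 0.12 μg/ml caspofungin for 24 or 48 h. The culture filtrate was kept as the secreted fraction. Mycelia were lysed by French press in HEPES/glycerol/EDTA/PMSF/DTT buffer, and the 5,000 × g pellet was washed to give CW/PM. Proteins were reduced, alkylated and trypsin-digested at 37°C overnight, then iTRAQ-labelled and run by 2D LC-MS/MS. Ratios are the median of unique-peptide ratios, median-normalized, versus the no-drug control.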

In test [2] the test system is Aspergillus fumigatus. Briefly: Induction of change in GNAT family acetyltransferase, putative protein level in iTRAQ-118 labelled cell wall fraction of drug-resistant Aspergillus fumigatus EMFR-S678P at 0.12 ug/ml after 24 hrs in YPD medium by MS (MS/MS) analysis relative to control. The test is classed as functional, organism-based. The procedure, abridged: as §1

Test [3] relates to Aspergillus fumigatus. Briefly: Induction of change in conserved hypothetical gene locus AFUA_5G03010 expression in drug-susceptible Aspergillus fumigatus KU80 delta-akuB at 0.12 ug/ml after 24 hrs in YPD medium by microarray analysis relative to control. The test is classed as functional. A digest of the protocol: (§2)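 Mycelia grown in YPD ± 0.12 μg/ml caspofungin (1 × 10⁵ conidia/ml, 37°C, shaking) and harvested at 24 or 48 h. Total RNA extracted, DNase-treated and quality-checked; 2 μg labelled per TIGR SOP M007 and hybridized to whole-genome arrays. Three independent experiments with dye flip (6 replicates); drug vs untreated fold change.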

The test system of test [4] is Aspergillus fumigatus. Briefly: Induction of change in allergen Asp F4 protein level in iTRAQ-118 labelled cell wall fraction of drug-resistant Aspergillus fumigatus EMFR-S678P at 0.12 ug/ml after 24 hrs in YPD medium by MS (MS/MS) analysis relative to control. The test is classed as functional. The procedure, abridged: as §1
Test [5] relates to Aspergillus fumigatus. As to the kind of experiment: Induction of change in hypothetical gene locus AFUA_4G11270 expression in drug-susceptible Aspergillus fumigatus KU80 delta-akuB at 0.12 ug/ml after 48 hrs in YPD medium by microarray analysis relative to control. The test is classed as functional. The procedure, abridged: as §2
For test [6], the system named is Aspergillus fumigatus. As to the kind of experiment: Induction of change in stearic acid desaturase (SdeA), putative gene expression in drug-susceptible Aspergillus fumigatus KU80 delta-akuB at 0.12 ug/ml after 24 hrs in YPD medium by microarray analysis relative to control. The test is classed as functional. A digest of the protocol: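 Mycelia grown from 1 × 10⁵ conidia/ml in YPD at 37°C, 225 rpm, with or without 0.12 μg/ml caspofungin. Total RNA extracted, DNase-treated; 2 μg labelled per TIGR SOP M007 for whole-genome array hybridization. Three independent experiments with dye flip (6 replicates); >2-fold change deemed significant.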

In test [7] the test system is Aspergillus fumigatus. As to the kind of experiment: Induction of change in Ribosomal protein S13p/S18e protein level in iTRAQ114 labelled cell wall fraction of drug-susceptible Aspergillus fumigatus KU80 delta-akuB at 0.12 ug/ml after 24 hrs in YPD medium by MS (MS/MS) analysis relative to control. The test is classed as functional. The procedure, abridged:
(§3)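 Conidia at 1 × 10⁵/ml grown shaking at 37°C in YPD with or without 0.12 μg/ml caspofungin; mycelia filtered at 24 or 48 h. Secreted fraction taken from the filtrate; cell wall/plasma membrane pellet recovered after French-press lysis and a 5,000 × g spin. Proteins trypsin-digested and iTRAQ-labelled, drug vs no-drug channels at each time, then 2D LC-MS/MS. Protein ratio is the median of ratios from uniquely assigned peptides after median normalization.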

Test [8] relates to Aspergillus fumigatus. Briefly: Induction of change in ribosomal protein L27a protein level in iTRAQ114 labelled cell wall fraction of drug-susceptible Aspergillus fumigatus KU80 delta-akuB at 0.12 ug/ml after 24 hrs in YPD medium by MS (MS/MS) analysis relative to control. The test is classed as functional.
In test [9] the test system is Aspergillus fumigatus. Briefly: Induction of change in IgE-binding gene expression in drug-susceptible Aspergillus fumigatus KU80 delta-akuB at 0.12 ug/ml after 48 hrs in YPD medium by microarray analysis relative to control. The test is classed as functional. A digest of the protocol: as §2
For test [10], the system named is Aspergillus fumigatus. Briefly: Induction of change in NAP family protein level in iTRAQ-118 labelled cell wall fraction of drug-susceptible Aspergillus fumigatus KU80 delta-akuB at 0.12 ug/ml after 24 hrs in YPD medium by MS (MS/MS) analysis relative to control. The test is classed as functional. A digest of the protocol: as §3
The subject of test [11] is Aspergillus fumigatus. Briefly: Induction of change in cell wall protein PhiA protein level in iTRAQ-116 labelled secreted fraction of drug-resistant Aspergillus fumigatus EMFR-S678P at 0.12 ug/ml after 48 hrs in YPD medium by MS (MS/MS) analysis relative to control. The test is classed as functional, organism-based. The procedure, abridged: as §1
The test system of test [12] is Aspergillus fumigatus. As to the kind of experiment: Induction of change in 40S ribosomal protein S3Ae protein level in iTRAQ114 labelled cell wall fraction of drug-resistant Aspergillus fumigatus EMFR-S678P at 0.12 ug/ml after 24 hrs in YPD medium by MS (MS/MS) analysis relative to control. The test is classed as functional. A digest of the protocol: as §1
Test [13] relates to Aspergillus fumigatus. As to the kind of experiment: Induction of change in allergen Asp F4 protein level in iTRAQ114 labelled secreted fraction of drug-resistant Aspergillus fumigatus EMFR-S678P at 0.12 ug/ml after 24 hrs in YPD medium by MS (MS/MS) analysis relative to control. The test is classed as functional, organism-based. A digest of the protocol: as §1
In test [14] the test system is Aspergillus fumigatus. Briefly: Induction of change in extracellular thaumatin domain protein, putative gene expression in drug-susceptible Aspergillus fumigatus KU80 delta-akuB at 0.12 ug/ml after 48 hrs in YPD medium by microarray analysis relative to control. The test is classed as functional. The procedure, abridged: as §2
For test [15], the system named is Aspergillus fumigatus. Briefly: Induction of change in cytosolic small ribosomal subunit protein S12 protein level in iTRAQ114 labelled secreted fraction of drug-susceptible Aspergillus fumigatus KU80 delta-akuB at 0.12 ug/ml after 24 hrs in YPD medium by MS (MS/MS) analysis relative to control. The test is classed as functional. A digest of the protocol:
as §3

In test [16] the test system is Aspergillus fumigatus. Briefly: Induction of change in GNAT family acetyltransferase, putative protein level in iTRAQ-118 labelled cell wall fraction of drug-susceptible Aspergillus fumigatus KU80 delta-akuB at 0.12 ug/ml after 24 hrs in YPD medium by MS (MS/MS) analysis relative to control. The test is classed as functional. A digest of the protocol:
as §3

Test [17] relates to Aspergillus fumigatus. Briefly: Induction of change in ubiquinol-cytochrome C reductase complex core protein 2, putative protein level in iTRAQ-118 labelled cell wall fraction of drug-susceptible Aspergillus fumigatus KU80 delta-akuB at 0.12 ug/ml after 24 hrs in YPD medium by MS (MS/MS) analysis relative to control. The test is classed as functional. A digest of the protocol: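 Conidia (1 × 10⁵/ml) grown in YPD, 37°C, 225 rpm, ± 0.12 μg/ml caspofungin; filtrate taken as secreted fraction, French-press lysate 5,000 × g pellet as cell wall/plasma membrane. Trypsin digests 8-plex iTRAQ-labelled (drug-free channels as references), pooled, 2D-chromatography, MS/MS. Median-normalized; protein ratio = median of unique-peptide ratios, log2 normalized.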

Test [18] has as its system Aspergillus fumigatus. Briefly: Induction of change in aconitate hydratase, mitochondrial protein level in iTRAQ-116 labelled secreted fraction of drug-susceptible Aspergillus fumigatus KU80 delta-akuB at 0.12 ug/ml after 48 hrs in YPD medium by MS (MS/MS) analysis relative to control. The test is classed as functional. The procedure, abridged:
as §3

Activity calls are given as the source filed them. The rule behind the calls is not given here.

On to `CC[C@H](C)C[C@H](C)CCCCCCCCC(=O)N[C@H]1C[C@@H](O)[C@@H](NCCN)NC(=O)[C@@H]2[C@@H](O)CCN2C(=O)[C@H]([C@H](O)CCN)NC(=O)[C@H]([C@H](O)[C@@H](O)c2ccc(O)cc2)NC(=O)[C@@H]2C[C@@H](O)CN2C(=O)[C@H]([C@@H](C)O)NC1=O` [CASPOFUNGIN], for which the “fold change (FC)” value in the test on Aspergillus fumigatus [1] is listed as 1.23; with Aspergillus fumigatus [3], 5.6; in the test with Aspergillus fumigatus [4], 1.07; with Aspergillus fumigatus [5], 3.7; with Aspergillus fumigatus [6], -4.6; with Aspergillus fumigatus [7] it was 2.3. The “fold change (FC)” value is given as 1.9 in the test with Aspergillus fumigatus [8]; 7.6 in the test with Aspergillus fumigatus [9]; 2.8 in the test on Aspergillus fumigatus [10]; 1.07 in the test on Aspergillus fumigatus [12]; -11.2 with Aspergillus fumigatus [14]; 1.5 in the test with Aspergillus fumigatus [15]. In addition, the “fold change (FC)” value in the test with Aspergillus fumigatus [16] is -2.6; in the test with Aspergillus fumigatus [17], -2; in the test with Aspergillus fumigatus [18] it was 1.2. In addition, the result in the test on Aspergillus fumigatus [2], in the test on Aspergillus fumigatus [11] and in the test on Aspergillus fumigatus [13] was inactive.
